# Measurements reported in ChEMBL document CHEMBL3525967, “In vitro glucuronidation of the antibacterial triclocarban and its oxidative metabolites” (Drug Metab Dispos, 2012).
# How the values were obtained:
# [1] = Drug metabolism in microsomes (unknown origin) assessed as retention time treated with 10 uM triclocarban by LC-UV-MS method; assay type: ADME, Microsome
# [2] = Drug level in Swiss webster mouse urine treated with triclocarban at 5 mg/kg, po by LC-MS analysis; assay type: ADME, organism-based; parameters: dose 5 mg/kg, route oral; settings: in vivo
# Procedure, shortened: (§1)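 TCC given by oral gavage as 1 mg/mL in 20/80 DMSO/PEG400, at 1 mg/kg (rats) or 5 mg/kg (mice). Animals in metabolic cages (mice two per cage, rats singly), blank urine taken 24 h before dosing. Urine collected 0-24 h and 24-48 h and analysed by online-LC-MS.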
# [3] = Drug level in Sprague-Dawley rat urine treated with triclocarban at 1 mg/kg, po by LC-MS analysis; assay type: ADME, organism-based; parameters: dose 1 mg/kg, route oral; settings: in vivo; procedure, shortened: as §1
# Liver microsome [4] = assay: Drug metabolism in Sprague-Dawley rat liver microsomes assessed as retention time treated with 6-hydroxy-triclocarban by LC-UV-MS method in presence of UDPGA; assay type: ADME
# [5] = Drug excretion in human urine assessed as retention time treated with triclocarban by LC-UV-MS method; assay type: ADME
# Liver microsome [6] = assay: Drug level in human liver microsomes treated with triclocarban incubated for 5 mins prior to UDPGA addition measured after 30 mins by LC-UV-ESI-MS/MS analysis; assay type: ADME; settings: 0.5 h
# Procedure, shortened: (§2)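 Microsomes or Sf-9 Supersomes (5 µg protein in 200 µL 100 mM potassium phosphate pH 7.4) pre-treated with alamethicin on ice 15 min; substrate 10 µM final (2% DMSO), MgCl2 and saccharolactone 10 mM each; 5 min preincubation at 37 °C, then UDPGA to start. Samples taken at 5, 10, 15, 30 min (or 2, 5, 10, 15 min) into ACN with internal standard; LC-UV-ESI-MS/MS.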
# [7] = Drug level in cynomolgus monkey liver microsomes treated with triclocarban incubated for 5 mins prior to UDPGA addition measured after 30 mins by LC-UV-ESI-MS/MS analysis; assay type: ADME, Macaca fascicularis; settings: 0.5 h; procedure, shortened: as §2
# Liver = assay: Drug level in B6C3F1 mouse liver microsomes treated with triclocarban incubated for 5 mins prior to UDPGA addition measured after 30 mins by LC-UV-ESI-MS/MS analysis; assay type: ADME; settings: 0.5 h; procedure, shortened: as §2
# [8] = Drug level in human kidney microsomes treated with triclocarban incubated for 5 mins prior to UDPGA addition measured after 30 mins by LC-UV-ESI-MS/MS analysis; assay type: ADME; settings: 0.5 h; procedure, shortened: as §2
# [9] = target: T1, UDP-glucuronosyltransferase 1A9 (Homo sapiens, UniProt O60656); assay: Activity of human UGT1A9 expressed in baculovirus infected insect sf9 cells assessed as enzyme-mediated drug metabolism treated with triclocarban incubated for 5 mins prior to UDPGA addition measured after 30 mins by LC-ESI-MS analysis; assay type: ADME; settings: sf9, 0.5 h; procedure, shortened: as §2
# T1 sequence (O60656 whole entry): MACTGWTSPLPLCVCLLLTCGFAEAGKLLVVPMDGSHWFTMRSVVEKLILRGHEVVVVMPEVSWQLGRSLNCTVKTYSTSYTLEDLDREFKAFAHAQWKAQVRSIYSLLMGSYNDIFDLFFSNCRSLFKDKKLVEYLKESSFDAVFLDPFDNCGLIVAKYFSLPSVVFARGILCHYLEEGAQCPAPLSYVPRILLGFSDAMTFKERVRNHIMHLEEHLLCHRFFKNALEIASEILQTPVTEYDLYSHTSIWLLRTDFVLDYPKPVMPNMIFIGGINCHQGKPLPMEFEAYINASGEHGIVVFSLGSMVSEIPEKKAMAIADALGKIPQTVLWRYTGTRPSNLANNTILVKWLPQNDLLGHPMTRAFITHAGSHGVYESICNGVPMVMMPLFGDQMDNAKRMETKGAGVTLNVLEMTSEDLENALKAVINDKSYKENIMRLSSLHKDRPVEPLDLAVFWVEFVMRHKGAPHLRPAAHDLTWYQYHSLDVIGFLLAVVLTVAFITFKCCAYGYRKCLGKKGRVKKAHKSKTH
Structure (SMILES),Retention_time [1],Drug metabolism [2],Drug metabolism [3],Retention_time (Liver microsome [4]),Retention_time [5],Drug metabolism (Liver microsome [6]),Drug metabolism [7],Drug metabolism (Liver),Drug metabolism [8],Drug metabolism [9]
O=C(Nc1ccc(Cl)c(Cl)c1)Nc1ccc(Cl)cc1OC1O[C@H](C(=O)O)[C@@H](O)[C@H](O)[C@H]1O (stereo not given in full),2.5 min,metabolite_detected,metabolite_detected,,,,,,,
O=C(O)[C@H]1OC(N(C(=O)Nc2ccc(Cl)c(Cl)c2)c2ccc(Cl)cc2)[C@H](O)[C@@H](O)[C@@H]1O (stereo not given in full),,metabolite_detected,,,2.07 min,metabolite_detected,metabolite_detected,metabolite_detected,metabolite_detected,metabolite_detected
O=C(Nc1ccc(Cl)c(Cl)c1)Nc1ccc(Cl)c(OC2O[C@H](C(=O)O)[C@@H](O)[C@H](O)[C@H]2O)c1 (stereo not given in full),,metabolite_detected,metabolite_detected,2.26 min,,,,,,
O=C(Nc1ccc(Cl)c(Cl)c1)Nc1ccc(Cl)cc1OS(=O)(=O)O,3.46 min,,,,,,,,,

# Next, values leading:
Retention_time [1],Drug metabolism [2],Drug metabolism [3],Retention_time (Liver microsome [4]),Retention_time [5],Drug metabolism (Liver microsome [6]),Drug metabolism [7],Drug metabolism (Liver),Drug metabolism [8],Drug metabolism [9],Structure (SMILES)
,metabolite_detected,metabolite_detected,2.51 min,,,,,,,O=C(Nc1ccc(Cl)cc1)Nc1cc(Cl)c(Cl)cc1OC1O[C@H](C(=O)O)[C@@H](O)[C@H](O)[C@H]1O (stereo not given in full)
,metabolite_detected,,,1.97 min,metabolite_detected,metabolite_detected,metabolite_detected,metabolite_detected,metabolite_detected,O=C(O)[C@H]1OC(N(C(=O)Nc2ccc(Cl)cc2)c2ccc(Cl)c(Cl)c2)[C@H](O)[C@@H](O)[C@@H]1O (stereo not given in full)
4.36 min,,,,,,,,,,O=C(Nc1ccc(Cl)cc1)Nc1ccc(Cl)cc1
